Data from ChEMBL document CHEMBL4219066, “Identification and Mitigation of Reactive Metabolites of 2-Aminoimidazole-Containing Microsomal Prostaglandin E Synthase-1 Inhibitors Terminated Due to Clinical Drug-Induced Liver Injury” (J Med Chem, 2018).

How the values were obtained:
[1] = Drug level in human liver microsomes treated with 2 -Chloro-N-(4,5-dimethyl-1H-imidazol-2-yl)-5-(pivalamidomethyl)benzamide at 2 uM after 0.5 hrs in presence of 1:1 ratio of unlabeled GSH and [glycine 13C2,15N]-labelled GSH by HPLC-MS analysis; type: ADME, microsome
Outline: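 Glutathione-trapping incubation in human liver microsomes fortified with GSH to capture reactive intermediates. Metabolites and GSH adducts were identified by MS.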

[2] = Drug level in human hepatocytes treated with 2-Chloro-N-(4-cyano-1H-imidazol-2-yl)-5-(pivalamidomethyl)benzamide at 2 uM after 4 hrs by LC-MS/MS analysis; type: ADME, cell-based, Hepatocyte
[3] = Drug level in rat hepatocytes treated with 2-Chloro-N-(4-cyano-1H-imidazol-2-yl)-5-(pivalamidomethyl)benzamide at 2 uM after 4 hrs by LC-MS/MS analysis; type: ADME, cell-based, Hepatocyte

Structure (SMILES) | Drug metabolism [1] | Drug metabolism [2] | Drug metabolism [3]
Cc1[nH]c(NC(=O)c2cc(CNC(=O)C(C)(C)C)ccc2Cl)nc1CSC[C@H](NC(=O)CC[C@H](N)C(=O)O)C(=O)NCC(=O)O | Metabolite_Detected | – | –
CC(C)(CO)C(=O)NCc1ccc(Cl)c(C(=O)Nc2nc(C#N)c[nH]2)c1 | – | Metabolite_Detected | Metabolite_Detected
